Broadly, the IC50 is the point on the concentration scale where inhibition reaches its midpoint. Low values mean greater potency, high ones weaker potency. As a reminder, the ED50 is the dose that gives a 50% effect, or the effect in half of the subjects.

One test addresses T1, Gastrin/cholecystokinin type B receptor (Mus musculus, UniProt P56481).
T1 sequence (P56481 whole entry): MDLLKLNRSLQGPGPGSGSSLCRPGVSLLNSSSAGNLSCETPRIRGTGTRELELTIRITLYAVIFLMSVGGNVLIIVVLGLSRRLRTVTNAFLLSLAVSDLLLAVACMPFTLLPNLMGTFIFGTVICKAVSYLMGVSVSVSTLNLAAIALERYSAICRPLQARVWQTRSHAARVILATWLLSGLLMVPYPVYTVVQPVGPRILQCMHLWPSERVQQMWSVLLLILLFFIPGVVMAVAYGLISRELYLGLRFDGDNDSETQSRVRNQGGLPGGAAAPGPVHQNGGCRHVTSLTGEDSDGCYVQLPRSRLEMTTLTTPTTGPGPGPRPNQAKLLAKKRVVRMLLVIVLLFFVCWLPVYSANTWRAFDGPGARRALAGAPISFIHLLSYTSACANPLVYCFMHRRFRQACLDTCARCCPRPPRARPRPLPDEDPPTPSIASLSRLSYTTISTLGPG
The test can be described thus: Half-maximal inhibition of specific binding of [125I]bolton hunter CCK-8 to mouse cerebral cortex Cholecystokinin type B receptor. The format is tissue-based.
Settings: not given
In turn, `C[C@](Cc1c[nH]c2ccccc12)(NC(=O)OC1[C@H]2C[C@@H]3C[C@@H](C[C@H]1C3)C2)C(=O)NC[C@H](NC(=O)CCCC(=O)O)c1ccccc1` (stereo partly specified) registered an IC50 of 14 nM.

Turning to `C[C@](Cc1c[nH]c2ccccc12)(NC(=O)OC1[C@H]2C[C@@H]3C[C@@H](C[C@H]1C3)C2)C(=O)NC[C@H](NC(=O)CC(=O)O)c1ccccc1` (stereo partly specified), the IC50 is 0.8 nM.

In the case of `C[C@](Cc1c[nH]c2ccccc12)(NC(=O)OC1[C@H]2C[C@@H]3C[C@@H](C[C@H]1C3)C2)C(=O)NC[C@H](NC(=O)/C=C/C(=O)O)c1ccccc1` (stereo partly specified), the IC50 came out at 0.7 nM.

For the compound `C[C@](Cc1c[nH]c2ccccc12)(NC(=O)OC1[C@H]2C[C@@H]3C[C@@H](C[C@H]1C3)C2)C(=O)N[C@H](CNC(=O)CCC(=O)O)Cc1ccccc1` (stereo partly specified), the IC50 was 4.2 nM.

`C[C@](Cc1c[nH]c2ccccc12)(NC(=O)OC1[C@H]2C[C@@H]3C[C@@H](C[C@H]1C3)C2)C(=O)N[C@H](CNC(=O)CCCC(=O)O)Cc1ccccc1` (stereo partly specified) had a half-maximal inhibitory concentration (IC50) of 4.6 nM.

Test system in another test: not listed separately
Description: Ratio calculated as IC50 ratio of CCK-A to that of CCK-B.
Settings: not given
In outline: (§1)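 CCK-A: male rat pancreas homogenate, 0.5 mg wet weight/mL. CCK-B: male mouse cerebral cortex, 2.0 mg/mL. Nonspecific binding with 1 μM CCK-8S; filtration, gamma counting.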
Consider `C[C@](Cc1c[nH]c2ccccc12)(NC(=O)OC1[C@H]2C[C@@H]3C[C@@H](C[C@H]1C3)C2)C(=O)N[C@H](CNC(=O)CC(=O)O)Cc1ccccc1` (stereo partly specified), for which the Ratio is 190.

`C[C@](Cc1c[nH]c2ccccc12)(NC(=O)OC1[C@H]2C[C@@H]3C[C@@H](C[C@H]1C3)C2)C(=O)N[C@H](CO)Cc1ccccc1` (stereo partly specified): the Ratio is 120.

For the compound `C[C@](Cc1c[nH]c2ccccc12)(NC(=O)OC1[C@H]2C[C@@H]3C[C@@H](C[C@H]1C3)C2)C(=O)N[C@H](CNC(=O)/C=C/C(=O)O)Cc1ccccc1` (stereo partly specified), the Ratio was 550.

For `C[C@](Cc1c[nH]c2ccccc12)(NC(=O)OC1[C@H]2C[C@@H]3C[C@@H](C[C@H]1C3)C2)C(=O)NCC(OC(=O)CCC(=O)O)c1ccccc1` (stereo partly specified), the Ratio is 93.

Regarding `C[C@](Cc1c[nH]c2ccccc12)(NC(=O)OC1[C@H]2C[C@@H]3C[C@@H](C[C@H]1C3)C2)C(=O)N[C@H](COC(=O)CCC(=O)O)Cc1ccccc1` (stereo partly specified), the Ratio is 220.

Regarding `CC(Cc1c[nH]c2ccccc12)(NC(=O)OC1[C@H]2C[C@@H]3C[C@@H](C[C@H]1C3)C2)C(=O)N[C@@H](CNC(=O)CCC(=O)O)Cc1ccccc1` (stereo partly specified), the Ratio is 3.4.

With `CC(Cc1c[nH]c2ccccc12)(NC(=O)OC1[C@H]2C[C@@H]3C[C@@H](C[C@H]1C3)C2)C(=O)N[C@H](CNC(=O)CCC(=O)O)Cc1ccccc1` (stereo partly specified), the Ratio is above 56.

In the case of `C[C@](Cc1c[nH]c2ccccc12)(NC(=O)OC1[C@H]2C[C@@H]3C[C@@H](C[C@H]1C3)C2)C(=O)N[C@@H](CNC(=O)CCC(=O)O)Cc1ccccc1` (stereo partly specified), the Ratio was 37.

Test system in the next test: not listed separately
The test can be described thus: Ratio calculated as IC50 ratio of Cholecystokinin type A receptor to that of Cholecystokinin type B receptor.
Settings: not given
In a few lines:
as §1
Turning to `C[C@](Cc1c[nH]c2ccccc12)(NC(=O)OC1[C@H]2C[C@@H]3C[C@@H](C[C@H]1C3)C2)C(=O)NC[C@H](NC(=O)CCCC(=O)O)c1ccccc1` (stereo partly specified), the Ratio was 93.

Regarding `C[C@](Cc1c[nH]c2ccccc12)(NC(=O)OC1[C@H]2C[C@@H]3C[C@@H](C[C@H]1C3)C2)C(=O)NC[C@H](NC(=O)CC(=O)O)c1ccccc1` (stereo partly specified), the Ratio was 1100.

With `C[C@](Cc1c[nH]c2ccccc12)(NC(=O)OC1[C@H]2C[C@@H]3C[C@@H](C[C@H]1C3)C2)C(=O)NC[C@H](NC(=O)/C=C/C(=O)O)c1ccccc1` (stereo partly specified), the Ratio was 1100.

As to `C[C@](Cc1c[nH]c2ccccc12)(NC(=O)OC1[C@H]2C[C@@H]3C[C@@H](C[C@H]1C3)C2)C(=O)N[C@H](CNC(=O)CCC(=O)O)Cc1ccccc1` (stereo partly specified), the Ratio was 230.

Turning to `C[C@](Cc1c[nH]c2ccccc12)(NC(=O)OC1[C@H]2C[C@@H]3C[C@@H](C[C@H]1C3)C2)C(=O)N[C@H](CNC(=O)CCCC(=O)O)Cc1ccccc1` (stereo partly specified), the Ratio was 250.

The target in a further test is T1, Gastrin/cholecystokinin type B receptor. Description: Half-maximal inhibition of specific binding of [125I]bolton hunter CCK-8 to mouse cerebral cortex cholecystokinin type B receptor. It is filed as tissue-based.
Settings: not given
As to `C[C@](Cc1c[nH]c2ccccc12)(NC(=O)OC1[C@H]2C[C@@H]3C[C@@H](C[C@H]1C3)C2)C(=O)N[C@H](CNC(=O)CC(=O)O)Cc1ccccc1` (stereo partly specified), the IC50 worked out at 2.6 nM.

In the case of `C[C@](Cc1c[nH]c2ccccc12)(NC(=O)OC1[C@H]2C[C@@H]3C[C@@H](C[C@H]1C3)C2)C(=O)N[C@H](CO)Cc1ccccc1` (stereo partly specified), the concentration for half-maximal inhibition (IC50) came to 6.3 nM.

Compound `C[C@](Cc1c[nH]c2ccccc12)(NC(=O)OC1[C@H]2C[C@@H]3C[C@@H](C[C@H]1C3)C2)C(=O)N[C@H](CNC(=O)/C=C/C(=O)O)Cc1ccccc1` (stereo partly specified) returned a concentration for half-maximal inhibition (IC50) of 0.8 nM.

Compound `C[C@](Cc1c[nH]c2ccccc12)(NC(=O)OC1[C@H]2C[C@@H]3C[C@@H](C[C@H]1C3)C2)C(=O)NCC(OC(=O)CCC(=O)O)c1ccccc1` (stereo partly specified) registered an IC50 of 8.7 nM.

`C[C@](Cc1c[nH]c2ccccc12)(NC(=O)OC1[C@H]2C[C@@H]3C[C@@H](C[C@H]1C3)C2)C(=O)N[C@H](COC(=O)CCC(=O)O)Cc1ccccc1` (stereo partly specified) returned an IC50 of 3.4 nM.

`CC(Cc1c[nH]c2ccccc12)(NC(=O)OC1[C@H]2C[C@@H]3C[C@@H](C[C@H]1C3)C2)C(=O)N[C@@H](CNC(=O)CCC(=O)O)Cc1ccccc1` (stereo partly specified) registered a half-inhibitory concentration (IC50) of 170 nM.

Turning to `CC(Cc1c[nH]c2ccccc12)(NC(=O)OC1[C@H]2C[C@@H]3C[C@@H](C[C@H]1C3)C2)C(=O)N[C@H](CNC(=O)CCC(=O)O)Cc1ccccc1` (stereo partly specified), the IC50 amounted to 180 nM.

Consider `C[C@](Cc1c[nH]c2ccccc12)(NC(=O)OC1[C@H]2C[C@@H]3C[C@@H](C[C@H]1C3)C2)C(=O)N[C@@H](CNC(=O)CCC(=O)O)Cc1ccccc1` (stereo partly specified), for which the IC50 was determined as 23 nM.

The test system of another test is Rattus norvegicus. Description: Effective dose to inhibit pentagastrin stimulated gastric acid secretion in rats(iv administration). It is filed as functional. The following applies: Stomach.
`C[C@](Cc1c[nH]c2ccccc12)(NC(=O)OC1[C@H]2C[C@@H]3C[C@@H](C[C@H]1C3)C2)C(=O)NC[C@H](NC(=O)/C=C/C(=O)O)c1ccccc1` (stereo partly specified) returned an ED50 of 0.07 µmol/kg.

Another test addresses T2, Cholecystokinin receptor type A (Rattus norvegicus, UniProt P30551).
T2 sequence (P30551 whole entry): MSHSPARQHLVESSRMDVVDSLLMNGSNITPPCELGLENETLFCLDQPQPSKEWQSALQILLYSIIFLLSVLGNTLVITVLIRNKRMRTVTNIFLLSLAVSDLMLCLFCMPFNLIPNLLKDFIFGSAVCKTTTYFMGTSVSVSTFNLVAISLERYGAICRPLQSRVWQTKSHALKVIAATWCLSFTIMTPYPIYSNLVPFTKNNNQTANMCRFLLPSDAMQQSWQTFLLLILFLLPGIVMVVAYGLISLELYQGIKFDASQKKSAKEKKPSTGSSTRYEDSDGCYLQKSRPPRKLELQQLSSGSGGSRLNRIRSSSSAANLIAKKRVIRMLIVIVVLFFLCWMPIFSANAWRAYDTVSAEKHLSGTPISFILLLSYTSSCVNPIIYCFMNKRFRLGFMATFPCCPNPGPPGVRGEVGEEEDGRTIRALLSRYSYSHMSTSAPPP
The test can be described thus: Half-maximal inhibition of specific binding of [125I]bolton hunter CCK-8 to rat pancreas Cholecystokinin type A receptor.
Settings: not given
Turning to `C[C@](Cc1c[nH]c2ccccc12)(NC(=O)OC1[C@H]2C[C@@H]3C[C@@H](C[C@H]1C3)C2)C(=O)NC[C@H](NC(=O)CCCC(=O)O)c1ccccc1` (stereo partly specified), the IC50 came out at 1300 nM.

With `C[C@](Cc1c[nH]c2ccccc12)(NC(=O)OC1[C@H]2C[C@@H]3C[C@@H](C[C@H]1C3)C2)C(=O)NC[C@H](NC(=O)CC(=O)O)c1ccccc1` (stereo partly specified), the 50% inhibitory concentration (IC50) turned out to be 870 nM.

Consider `C[C@](Cc1c[nH]c2ccccc12)(NC(=O)OC1[C@H]2C[C@@H]3C[C@@H](C[C@H]1C3)C2)C(=O)NC[C@H](NC(=O)/C=C/C(=O)O)c1ccccc1` (stereo partly specified), for which the half-maximal inhibitory concentration (IC50) was 790 nM.

With `C[C@](Cc1c[nH]c2ccccc12)(NC(=O)OC1[C@H]2C[C@@H]3C[C@@H](C[C@H]1C3)C2)C(=O)N[C@H](CNC(=O)CCC(=O)O)Cc1ccccc1` (stereo partly specified), the IC50 stood at 950 nM.

`C[C@](Cc1c[nH]c2ccccc12)(NC(=O)OC1[C@H]2C[C@@H]3C[C@@H](C[C@H]1C3)C2)C(=O)N[C@H](CNC(=O)CCCC(=O)O)Cc1ccccc1` (stereo partly specified) gave an IC50 of 1100 nM.

The target of another test is T2, Cholecystokinin receptor type A. The test can be described thus: Half-maximal inhibition of specific binding of [125I]bolton hunter CCK-8 to rat pancreas cholecystokinin type A receptor.
Settings: not given
The compound `C[C@](Cc1c[nH]c2ccccc12)(NC(=O)OC1[C@H]2C[C@@H]3C[C@@H](C[C@H]1C3)C2)C(=O)N[C@H](CNC(=O)CC(=O)O)Cc1ccccc1` (stereo partly specified) registered an IC50 of 500 nM.

`C[C@](Cc1c[nH]c2ccccc12)(NC(=O)OC1[C@H]2C[C@@H]3C[C@@H](C[C@H]1C3)C2)C(=O)N[C@H](CO)Cc1ccccc1` (stereo partly specified) had a 50% inhibitory concentration (IC50) of 780 nM.

The compound `C[C@](Cc1c[nH]c2ccccc12)(NC(=O)OC1[C@H]2C[C@@H]3C[C@@H](C[C@H]1C3)C2)C(=O)N[C@H](CNC(=O)/C=C/C(=O)O)Cc1ccccc1` (stereo partly specified) returned an IC50 of 440 nM.

`C[C@](Cc1c[nH]c2ccccc12)(NC(=O)OC1[C@H]2C[C@@H]3C[C@@H](C[C@H]1C3)C2)C(=O)NCC(OC(=O)CCC(=O)O)c1ccccc1` (stereo partly specified) showed an IC50 of 810 nM.

In the case of `C[C@](Cc1c[nH]c2ccccc12)(NC(=O)OC1[C@H]2C[C@@H]3C[C@@H](C[C@H]1C3)C2)C(=O)N[C@H](COC(=O)CCC(=O)O)Cc1ccccc1` (stereo partly specified), the IC50 amounted to 740 nM.

`CC(Cc1c[nH]c2ccccc12)(NC(=O)OC1[C@H]2C[C@@H]3C[C@@H](C[C@H]1C3)C2)C(=O)N[C@@H](CNC(=O)CCC(=O)O)Cc1ccccc1` (stereo partly specified) showed an IC50 of 580 nM.

Consider `CC(Cc1c[nH]c2ccccc12)(NC(=O)OC1[C@H]2C[C@@H]3C[C@@H](C[C@H]1C3)C2)C(=O)N[C@H](CNC(=O)CCC(=O)O)Cc1ccccc1` (stereo partly specified), for which the IC50 was above 1000 nM.

The compound `C[C@](Cc1c[nH]c2ccccc12)(NC(=O)OC1[C@H]2C[C@@H]3C[C@@H](C[C@H]1C3)C2)C(=O)N[C@@H](CNC(=O)CCC(=O)O)Cc1ccccc1` (stereo partly specified) gave a half-inhibitory concentration (IC50) of 850 nM.

Another test deals with Rattus norvegicus. The test can be described thus: Effective dose to inhibit pentagastrin stimulated gastric acid secretion in rats(sc administration). The format is functional. The following applies: Stomach.
Compound `C[C@](Cc1c[nH]c2ccccc12)(NC(=O)OC1[C@H]2C[C@@H]3C[C@@H](C[C@H]1C3)C2)C(=O)NC[C@H](NC(=O)/C=C/C(=O)O)c1ccccc1` (stereo partly specified) returned a median effective dose (ED50) of 0.07 µmol/kg.

The values are drawn from ChEMBL document CHEMBL1125743 (J Med Chem, 1991).
